Experimental data from ChEMBL document CHEMBL5034016 (J Med Chem, 2021).
Each block holds one molecule with its values, some of them ahead of it.

Key:
Enterovirus [1] = assay: Antiviral activity against Enterovirus A71 harbouring VP1 P246S mutant infected in human RD cells assessed as reduction in virus induced cytopathic effect incubated for 3 days by MTS/PMS assay; format: functional, organism-based
Enterovirus [2] = assay: Antiviral activity against Enterovirus A71 harbouring VP1 S184T mutant infected in human RD cells assessed as reduction in virus induced cytopathic effect incubated for 3 days by MTS/PMS assay; format: functional, organism-based
[3] = Cytotoxicity against human RD cells assessed as reduction in cell viability measured after 3 days by MTS/PMS assay; format: cell-based; settings: time 3 day
Method in brief: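 Uninfected RD cells were treated with serial compound dilutions in the same 3-day setup as the antiviral assay. […] Multiple dose–response curves (>2) from >1 independent experiments.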

Enterovirus [4] = assay: Antiviral activity against Enterovirus A71 harbouring VP1 S184T/P246S double mutant infected in human RD cells assessed as reduction in virus induced cytopathic effect incubated for 3 days by MTS/PMS assay; format: functional, organism-based
Enterovirus A71 = assay: Antiviral activity against Enterovirus A71 BrCr infected in human RD cells assessed as reduction in virus-induced cytopathic effect incubated for 3 days by MTS/PMS assay; format: functional, organism-based; settings: Enterovirus A, 72 h
[5] = Selectivity index, ratio of CC50 for human RD cells to EC50 for antiviral activity against Enterovirus A71 infected in human RD cells; format: toxicity, cell-based; settings: read-out: Ratio CC50/EC50
[6] = system: Human immunodeficiency virus 2; assay: Anti-HIV activity against HIV-2 ROD infected in human MT4 cells assessed as reduction in virus-indued cytopathic effect preincubated with cells for 30 mins followed by viral infection and measured after 5 days by MTS assay; format: functional, organism-based; settings: Human immunodeficiency virus 2, ROD
Method in brief: (§1)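 MT-4 cells (1×10^6 cells/mL) were preincubated with compound for 30 min at 37 °C, then infected with cell-line-adapted NL4.3 or ROD dosed by TCID50 of the stock. After 5 days, CPE was scored microscopically and EC50 calculated from MTS/PES reduction (A490). Mean ± SD of at least three independent experiments.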

[7] = system: Human immunodeficiency virus 1; assay: Anti-HIV activity against HIV-1 NL4.3 infected in human MT4 cells assessed as reduction in virus-indued cytopathic effect preincubated with cells for 30 mins followed by viral infection and measured after 5 days by MTS assay; format: functional, organism-based; settings: Human immunodeficiency virus 1, NL4.3, MT4; method in brief: as §1
[8] = Cytotoxicity against human MT4 cells assessed as reduction in cell viability measured after 5 days by MTS/PES assay; format: cell-based; settings: time 5 day
Method in brief: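 Uninfected MT-4 cells were exposed to compound for 5 days. Viability was read by MTS/PES (A490, formazan proportional to living cells). […] Mean ± SD of at least three independent experiments.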

[9] = Inhibition of mouse mAb clone 9284 binding to HIV1 gp120 expressed in human MT4 cells by flow cytometry analysis; format: cell-based, Human immunodeficiency virus 1
[10] = Inhibition of human mAb clone 447-52D binding to HIV1 gp120 expressed in human MT4 cells by flow cytometry analysis; format: cell-based, Human immunodeficiency virus 1
[11] = Inhibition of human mAb clone 2G12 binding to HIV1 gp120 expressed in human MT4 cells by flow cytometry analysis; format: cell-based, Human immunodeficiency virus 1
[12] = Inhibition of mouse mAb clone 9305 binding to HIV1 gp120 expressed in human MT4 cells by flow cytometry analysis; format: cell-based, Human immunodeficiency virus 1
[13] = system: Human immunodeficiency virus 1; assay: Inhibition of HIV-1 gp120 interaction with human CD4 assessed as inhibition of viral entry at 156 to […] by SPR analysis; settings: dose lower […], dose upper […]
[14] = system: Human immunodeficiency virus 1; assay: Inhibition of HIV-1 gp120 interaction with human CD4 assessed as inhibition of viral entry at 10 to 40 nM by SPR analysis relative to control; settings: dose 10-40 nM
Method in brief: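 His-CD4 (2 μg/mL) was captured on a Ni-chelated chip (0.5 mM NiCl2 activation). 25 nM gp120 premixed with compound (10 000 to 10 nM, fourfold steps) was injected for 2 min over reference and analysis channels. Binding % used the maximum response at end of injection relative to 25 nM gp120 alone. Regeneration was with 350 mM EDTA. Run in triplicate.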

rhinovirus B14 = assay: Antiviral activity against Human rhinovirus 14 infected in HeLa cells assessed as reduction in virus induced cytopathic effect; format: functional, organism-based; settings: Rhinovirus B
rhinovirus A2 = assay: Antiviral activity against Human rhinovirus 2 infected in HeLa cells assessed as reduction in virus induced cytopathic effect; format: functional, organism-based; settings: Rhinovirus A
[15] = system: Human immunodeficiency virus 1; assay: Binding affinity to CM5 sensor chip immobilized recombinant HIV-1 gp120 assessed as association constant at 12.5 to 0.1 uM by SPR analysis; settings: dose 12.5-0.1 µM
[16] = system: Human immunodeficiency virus 1; assay: Potency index, ratio of AL-471 EC50 to test compound EC50 for anti-HIV activity against HIV-1 NL4.3 infected in human MT4 cells assessed as reduction in virus-indued cytopathic effect preincubated with cells for 30 mins followed by viral infection and measured after 5 days by MTS assay; format: functional; settings: time 120.5 hrs
[17] = system: Human immunodeficiency virus 1; assay: Potency index, ratio of AL-471 Kd to test compound Kd for binding affinity to CM5 sensor chip immobilized recombinant HIV-1 gp120 at 12.5 to 0.1 uM measured for 4 mins by SPR analysis; settings: dose 12.5-0.1 µM
[18] = system: Human immunodeficiency virus 1; assay: Inhibition of HIV-1 gp120 interaction with human CD4 assessed as fold change in inhibition of viral entry at 10 to 40 nM by SPR analysis relative to AL-471; settings: dose 10-40 nM
Method in brief: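 His-CD4 at 2 μg/mL captured on a NiCl2-activated chip channel, with a reference channel alongside. 25 nM gp120 premixed with compound, 10 000 to 10 nM in fourfold steps, injected 2 min over both channels. Surface regenerated with 350 mM EDTA. Binding % from maximum response at injection end versus gp120 alone. Triplicate experiments.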

[19] = system: Human immunodeficiency virus 1; assay: Anti-HIV activity against HIV-1 Ba-L infected in PHA-stimulated PBMC expressing CCR5 assessed as inhibition of virus-indued cytopathogenic effect measured after 10 days by ELISA; format: functional, organism-based; settings: Human immunodeficiency virus 1, Ba-L, 240 h
[20] = system: Human immunodeficiency virus 1; assay: Anti-HIV activity against HIV-1 NL4.3 infected in PHA-stimulated human PBMC expressing CXCR-4 assessed as inhibition of virus-indued cytopathogenic effect measured after 10 days by ELISA; format: functional, organism-based; settings: Human immunodeficiency virus 1, NL4.3, PBMC, 240 h

SMILES: O=C(CCC(CCC(=O)N[C@H](Cc1c[nH]c2ccccc12)C(=O)O)(CCC(=O)N[C@H](Cc1c[nH]c2ccccc12)C(=O)O)NC(=O)CCOCC(COCCC(=O)NC(CCC(=O)N[C@H](Cc1c[nH]c2ccccc12)C(=O)O)(CCC(=O)N[C@H](Cc1c[nH]c2ccccc12)C(=O)O)CCC(=O)N[C@H](Cc1c[nH]c2ccccc12)C(=O)O)(COCCC(=O)NC(CCC(=O)N[C@H](Cc1c[nH]c2ccccc12)C(=O)O)(CCC(=O)N[C@H](Cc1c[nH]c2ccccc12)C(=O)O)CCC(=O)N[C@H](Cc1c[nH]c2ccccc12)C(=O)O)COCCC(=O)NC(CCC(=O)N[C@H](Cc1c[nH]c2ccccc12)C(=O)O)(CCC(=O)N[C@H](Cc1c[nH]c2ccccc12)C(=O)O)CCC(=O)N[C@H](Cc1c[nH]c2ccccc12)C(=O)O)N[C@H](Cc1c[nH]c2ccccc12)C(=O)O
EC50 (Enterovirus [1]): 4.7 µM
EC50 (Enterovirus [2]): 2 µM
CC50 at 72 h [3]: 24.9 µM
EC50 (Enterovirus [4]): 8.9 µM
EC50 (Enterovirus A71): 0.3 µM

SMILES: O=C(CCOCC(COCCC(=O)NC(Cc1c(-c2ccc(C(=O)O)cc2)[nH]c2c(-c3ccc(C(=O)O)cc3)cccc12)C(=O)O)(COCCC(=O)NC(Cc1c(-c2ccc(C(=O)O)cc2)[nH]c2c(-c3ccc(C(=O)O)cc3)cccc12)C(=O)O)COCCC(=O)NC(Cc1c(-c2ccc(C(=O)O)cc2)[nH]c2c(-c3ccc(C(=O)O)cc3)cccc12)C(=O)O)NC(Cc1c(-c2ccc(C(=O)O)cc2)[nH]c2c(-c3ccc(C(=O)O)cc3)cccc12)C(=O)O (configuration not stated)
selectivity ratio [5]: 667

SMILES: O=C(CCC(CCC(=O)NC(Cc1c[nH]c2c(-c3ccc(C(=O)O)cc3)cccc12)C(=O)O)(CCC(=O)NC(Cc1c[nH]c2c(-c3ccc(C(=O)O)cc3)cccc12)C(=O)O)[N+](=O)[O-])NC(Cc1c[nH]c2c(-c3ccc(C(=O)O)cc3)cccc12)C(=O)O (configuration not stated)
EC50 [6]: 49.7 µM
EC50 [7]: 12 µM
CC50 at 120 h [8]: > 100 µM
CC50 at 72 h [3]: > 61 µM
EC50 (Enterovirus A71): 61.6 µM
selectivity ratio [5]: 1

SMILES: O=C(CCC(CCC(=O)NC(Cc1c(-c2cc(C(=O)O)cc(C(=O)O)c2)[nH]c2c(-c3cc(C(=O)O)cc(C(=O)O)c3)cccc12)C(=O)O)(CCC(=O)NC(Cc1c(-c2cc(C(=O)O)cc(C(=O)O)c2)[nH]c2c(-c3cc(C(=O)O)cc(C(=O)O)c3)cccc12)C(=O)O)[N+](=O)[O-])NC(Cc1c(-c2cc(C(=O)O)cc(C(=O)O)c2)[nH]c2c(-c3cc(C(=O)O)cc(C(=O)O)c3)cccc12)C(=O)O (configuration not stated)
EC50 [6]: 0.07 µM
EC50 [7]: 0.04 µM
CC50 at 120 h [8]: > 100 µM
CC50 at 72 h [3]: > 100 µM
EC50 (Enterovirus A71): 0.2 µM
selectivity ratio [5]: 526

SMILES: O=C(CCC(CCC(=O)NC(Cc1c(-c2cc(C(=O)O)cc(C(=O)O)c2)[nH]c2ccccc12)C(=O)O)(CCC(=O)NC(Cc1c(-c2cc(C(=O)O)cc(C(=O)O)c2)[nH]c2ccccc12)C(=O)O)[N+](=O)[O-])NC(Cc1c(-c2cc(C(=O)O)cc(C(=O)O)c2)[nH]c2ccccc12)C(=O)O (configuration not stated)
selectivity ratio [5]: 203

SMILES: O=C(CCC(CCC(=O)NC(Cc1c[nH]c2c(-c3cccc(C(=O)O)c3)cccc12)C(=O)O)(CCC(=O)NC(Cc1c[nH]c2c(-c3cccc(C(=O)O)c3)cccc12)C(=O)O)[N+](=O)[O-])NC(Cc1c[nH]c2c(-c3cccc(C(=O)O)c3)cccc12)C(=O)O (configuration not stated)
selectivity ratio [5]: 1

SMILES: O=C(CCC(CCC(=O)NC(Cc1c[nH]c2c(-c3cc(C(=O)O)cc(C(=O)O)c3)cccc12)C(=O)O)(CCC(=O)NC(Cc1c[nH]c2c(-c3cc(C(=O)O)cc(C(=O)O)c3)cccc12)C(=O)O)[N+](=O)[O-])NC(Cc1c[nH]c2c(-c3cc(C(=O)O)cc(C(=O)O)c3)cccc12)C(=O)O (configuration not stated)
selectivity ratio [5]: 63

IC50 [9]: > 100 µM
IC50 [10]: > 100 µM
IC50 [11]: > 100 µM
IC50 [12]: > 100 µM
inhibition [13]: 50%
SMILES: O=C(CCOCC(COCCC(=O)NC(Cc1c(-c2cc(C(=O)O)cc(C(=O)O)c2)[nH]c2ccccc12)C(=O)O)(COCCC(=O)NC(Cc1c(-c2cc(C(=O)O)cc(C(=O)O)c2)[nH]c2ccccc12)C(=O)O)COCCC(=O)NC(Cc1c(-c2cc(C(=O)O)cc(C(=O)O)c2)[nH]c2ccccc12)C(=O)O)NC(Cc1c(-c2cc(C(=O)O)cc(C(=O)O)c2)[nH]c2ccccc12)C(=O)O (configuration not stated)

SMILES: O=C(CCOCC(COCCC(=O)NC(Cc1c[nH]c2c(-c3ccc(C(=O)O)cc3)cccc12)C(=O)O)(COCCC(=O)NC(Cc1c[nH]c2c(-c3ccc(C(=O)O)cc3)cccc12)C(=O)O)COCCC(=O)NC(Cc1c[nH]c2c(-c3ccc(C(=O)O)cc3)cccc12)C(=O)O)NC(Cc1c[nH]c2c(-c3ccc(C(=O)O)cc3)cccc12)C(=O)O (configuration not stated)
selectivity ratio [5]: 60

SMILES: O=C(CCOCC(COCCC(=O)NC(Cc1c[nH]c2c(-c3cc(C(=O)O)cc(C(=O)O)c3)cccc12)C(=O)O)(COCCC(=O)NC(Cc1c[nH]c2c(-c3cc(C(=O)O)cc(C(=O)O)c3)cccc12)C(=O)O)COCCC(=O)NC(Cc1c[nH]c2c(-c3cc(C(=O)O)cc(C(=O)O)c3)cccc12)C(=O)O)NC(Cc1c[nH]c2c(-c3cc(C(=O)O)cc(C(=O)O)c3)cccc12)C(=O)O (configuration not stated)
selectivity ratio [5]: 157

SMILES: CCOC(=O)c1ccc(OCCC2CCN(c3ccc(C)nn3)CC2)cc1 [PIRODAVIR]
selectivity ratio [5]: 333

SMILES: O=C(CCOCC(COCCC(=O)NC(Cc1c[nH]c2c(-c3cccc(C(=O)O)c3)cccc12)C(=O)O)(COCCC(=O)NC(Cc1c[nH]c2c(-c3cccc(C(=O)O)c3)cccc12)C(=O)O)COCCC(=O)NC(Cc1c[nH]c2c(-c3cccc(C(=O)O)c3)cccc12)C(=O)O)NC(Cc1c[nH]c2c(-c3cccc(C(=O)O)c3)cccc12)C(=O)O (configuration not stated)
selectivity ratio [5]: 20

SMILES: O=C(CCOCC(COCCC(=O)NC(Cc1c(-c2cc(C(=O)O)cc(C(=O)O)c2)[nH]c2c(-c3cc(C(=O)O)cc(C(=O)O)c3)cccc12)C(=O)O)(COCCC(=O)NC(Cc1c(-c2cc(C(=O)O)cc(C(=O)O)c2)[nH]c2c(-c3cc(C(=O)O)cc(C(=O)O)c3)cccc12)C(=O)O)COCCC(=O)NC(Cc1c(-c2cc(C(=O)O)cc(C(=O)O)c2)[nH]c2c(-c3cc(C(=O)O)cc(C(=O)O)c3)cccc12)C(=O)O)NC(Cc1c(-c2cc(C(=O)O)cc(C(=O)O)c2)[nH]c2c(-c3cc(C(=O)O)cc(C(=O)O)c3)cccc12)C(=O)O (configuration not stated)
inhibition [14]: 50%
EC50 (rhinovirus B14): > 50 µM
EC50 (rhinovirus A2): > 50 µM
IC50 [11]: > 100 µM
IC50 [12]: > 100 µM
ka [15]: 3.34 10^3/M/s
Ratio EC50 [16]: 3.5
Ratio [17]: 6
fold change (FC) [18]: 16
selectivity ratio [5]: 2500

EC50 [19]: 0.00448 µM
EC50 [20]: > 1 µM
SMILES: Cc1nnc(C(C)C)n1[C@H]1C[C@H]2CC[C@@H](C1)N2CC[C@H](NC(=O)C1CCC(F)(F)CC1)c1ccccc1 [MARAVIROC]
